Source: ChEMBL document CHEMBL4177761, “Highlights of the Structure-Activity Relationships of Benzimidazole Linked Pyrrolidines Leading to the Discovery of the Hepatitis C Virus NS5A Inhibitor Pibrentasvir (ABT-530)” (J Med Chem, 2018)

How the values were obtained:
[1] = AUClast in mouse at 3 mg/kg, po by LC-MS method; type: ADME, organism-based; set-up: dose 3 mg/kg, time 0 - last, route oral; settings: in vivo
In short: (§1)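 Single dose, 3 mg/kg, in mouse or rat. IV vehicle: DMSO:Tween 80:PEG-400:D5W 2:5:20:73 (v/v). PO vehicle: Phosol 53 MCT:PEG-400:Poloxamer 124:Cremophor RH40 40:20:20:20 (w/w). Acetonitrile protein precipitation, then LC-MS/MS in negative-ion MRM against an internal standard; LOQ ~20 ng/mL.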

[2] = Plasma clearance in mouse at 3 mg/kg, iv by LC-MS method; type: ADME, organism-based; in short: as §1
[3] = Drug level in dog at 2.5 mg/kg, po at 24 hrs by LC-MS method; type: ADME, organism-based, Canis lupus familiaris; settings: in vivo, read-out: Drug uptake
In short: (§2)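 Single dose in dog or monkey, 1 mg/kg IV or 2.5 mg/kg PO. Plasma drug measured by LC-MS after acetonitrile protein precipitation with an internal standard. Quantified by linear regression of parent/internal-standard peak-area ratio against spiked standards.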

[4] = Half life in monkey at 1 mg/kg, iv by LC-MS method; type: ADME, organism-based, Macaca mulatta; settings: rhesus monkey, in vivo; in short: as §2
[5] = Half life in dog at 1 mg/kg, iv by LC-MS method; type: ADME, organism-based, Canis lupus familiaris; settings: in vivo; in short: as §2
[6] = AUClast in rat at 3 mg/kg, po by LC-MS method; type: ADME, organism-based; set-up: dose 3 mg/kg, route oral, time 0 - last; settings: in vivo; in short: as §1
[7] = Drug level in mouse at 3 mg/kg, po at 24 hrs by LC-MS method; type: ADME, organism-based; settings: in vivo, read-out: Drug uptake; in short: as §1
[8] = Plasma clearance in rat at 3 mg/kg, iv by LC-MS method; type: ADME, organism-based; in short: as §1
[9] = AUClast in mouse at 3 mg/kg, iv by LC-MS method; type: ADME, organism-based; set-up: dose 3 mg/kg, route intravenous, time 0 - last; settings: in vivo; in short: as §1
[10] = Apparent volume of distribution in mouse at 3 mg/kg, iv by LC-MS method; type: ADME, organism-based; settings: in vivo, read-out: Vc; in short: as §1
[11] = Tmax in monkey at 2.5 mg/kg, po by LC-MS method; type: ADME, organism-based, Macaca mulatta; settings: rhesus monkey, in vivo; in short: as §2
[12] = target: T1, Nonstructural protein 5A (Hepatitis C virus) (UniProt Q5L478); experiment: Inhibition of NS5A Q30R mutant in HuH7 cell infected HCV genotype 1a H77 assessed as decrease in viral replication after 4 days by luciferase reporter gene assay relative to wild type protein; settings: Hepatitis C virus (isolate H77)
T1 sequence (whole entry): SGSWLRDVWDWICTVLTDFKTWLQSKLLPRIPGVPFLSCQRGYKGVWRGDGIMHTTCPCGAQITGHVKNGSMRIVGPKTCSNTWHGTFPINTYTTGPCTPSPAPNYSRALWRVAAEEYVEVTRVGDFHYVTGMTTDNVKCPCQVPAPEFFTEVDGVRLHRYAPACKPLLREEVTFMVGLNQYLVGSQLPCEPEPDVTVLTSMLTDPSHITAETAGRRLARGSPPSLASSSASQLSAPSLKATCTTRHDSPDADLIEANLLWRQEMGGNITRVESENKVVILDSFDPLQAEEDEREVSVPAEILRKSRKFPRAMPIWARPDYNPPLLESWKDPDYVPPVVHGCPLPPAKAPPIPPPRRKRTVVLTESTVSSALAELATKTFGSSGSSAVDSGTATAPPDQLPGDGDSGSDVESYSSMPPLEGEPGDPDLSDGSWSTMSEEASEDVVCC
In short: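 Stable subgenomic luciferase replicons in Huh-7 cells: genotype 1a-H77 carrying NS5A substitutions M28T, Q30E, Q30R, Y93C, Y93H or Y93N, tested alongside the wild-type replicon. Cells are incubated 4 days with compound in DMEM with 5% FBS. Luciferase read-out, EC50 by 4-parameter logistic fit, and fold change versus wild type.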

[13] = Tmax in dog at 2.5 mg/kg, po by LC-MS method; type: ADME, organism-based, Canis lupus familiaris; settings: in vivo; in short: as §2
[14] = Apparent volume of distribution in dog at 1 mg/kg, iv by LC-MS method; type: ADME, organism-based, Canis lupus familiaris; settings: in vivo, read-out: Vc; in short: as §2
[15] = Tmax in mouse at 3 mg/kg, po by LC-MS method; type: ADME, organism-based; settings: in vivo
[16] = AUClast in dog at 2.5 mg/kg, po by LC-MS method; type: ADME, organism-based, Canis lupus familiaris; set-up: dose 2.5 mg/kg, route oral, time 0 - last; settings: in vivo; in short: as §2

COC(=O)N[C@H](C(=O)N1CCC[C@H]1c1nc2cc([C@H]3CC[C@H](c4cc5nc([C@@H]6CCCN6C(=O)[C@@H](NC(=O)OC)[C@@H](C)OC)[nH]c5cc4F)N3c3cc(F)c(N4CCC(c5ccc(F)cc5)CC4)c(F)c3)c(F)cc2[nH]1)[C@@H](C)OC [PIBRENTASVIR]
AUC(0-t) [1]: 20000 ng·h/mL | clearance [2]: < 0.05 mL/min/kg | concentration at 24 h [3]: 82 nM | half-life [4]: 8.3 h | half-life [5]: 7.1 h | AUC(0-t) [6]: 3600 ng·h/mL | concentration at 24 h [7]: 467 nM | clearance [8]: 1.17 mL/min/kg | AUC(0-t) [9]: 252000 ng·h/mL | Vd [10]: 0.09 L/kg | Tmax [11]: 4 h | fold change (FC) [12]: 1.7 | Tmax [13]: 3.67 h | Vd [14]: 0.1 L/kg | Tmax [15]: 11 h | AUC(0-t) [16]: 5990 ng·h/mL
